Source: PubChem (Johns Hopkins Ion Channel Center)
MrgX1 antag = antagonists of human MrgX1 receptor, primary screen, HEK293 cells, Fluo-4 calcium flux; BAM8-22 antagonism; hits give low values; B-score at 10 µM; hit rate 1.3% among 310,000; Mas-related G-protein coupled receptor member X1 (Homo sapiens), Q96LB2;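 active = calcium-response B-score plate-corrected more than 3 library SD below zero, starting fluorescence within 5 deviations, no agonist response on first addition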;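 also: peak minus trough fluorescence over baseline after final BAM8-22 challenge near maximal dose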
Target sequence (Q96LB2 whole entry, looked up): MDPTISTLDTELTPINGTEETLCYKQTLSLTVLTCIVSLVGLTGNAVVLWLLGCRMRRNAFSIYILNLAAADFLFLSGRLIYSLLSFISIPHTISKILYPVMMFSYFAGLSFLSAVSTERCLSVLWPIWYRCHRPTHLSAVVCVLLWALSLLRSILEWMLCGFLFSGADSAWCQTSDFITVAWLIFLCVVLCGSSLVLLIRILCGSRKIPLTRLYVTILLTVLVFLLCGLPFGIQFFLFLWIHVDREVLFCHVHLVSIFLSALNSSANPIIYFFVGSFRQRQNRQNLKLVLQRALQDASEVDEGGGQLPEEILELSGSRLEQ
RGS4 act = RGS4 potentiators or activators, primary screen, cell-based, HEK293 M3R inducible RGS4, calcium flux; carbachol calcium flux Fluo4; hits give low values; B-score at 10 µM; hit rate 0.92% among 310,000; AID 463111, 2010;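 active = B-score of the integrated calcium signal more than 4 SD below the library mean, with starting fluorescence not abnormally high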;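 also: negative B-score means reduced calcium response which marks RGS4 activation or potentiation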
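Also added: carbachol at ECmax as muscarinic agonist stimulus; Assay system: HEK293 cells with stable M3R and inducible RGS4; Timing: overnight RGS4 induction, 30 min dye load 37 °C, 20 min compound RT; Measured by: Fluo4-AM (2 µM) calcium-flux fluorescence, kinetic read.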
RGS4 inh = RGS4 inhibitors, primary screen, cell-based, HEK293 M3R inducible RGS4, calcium flux. Regulator of G-protein signaling 4 (Homo sapiens), P49798. Fluo-4 calcium flux; hits give high values; triggered by carbachol at its EC20. B-score at 10 µM. hit rate 0.45% among 310,000. AID 463165, 2010;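 active = B-score, a plate-corrected calcium signal, over three deviations above library mean, with baseline fluorescence within five deviations of library mean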;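 also: RGS4 expression induced by doxycycline in cells with stable M3 receptor; B-score is computed from the integrated fluorescence ratio over baseline after carbachol; higher B-score means a larger calcium signal and so more RGS4 inhibition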
Target sequence (P49798 whole entry, looked up): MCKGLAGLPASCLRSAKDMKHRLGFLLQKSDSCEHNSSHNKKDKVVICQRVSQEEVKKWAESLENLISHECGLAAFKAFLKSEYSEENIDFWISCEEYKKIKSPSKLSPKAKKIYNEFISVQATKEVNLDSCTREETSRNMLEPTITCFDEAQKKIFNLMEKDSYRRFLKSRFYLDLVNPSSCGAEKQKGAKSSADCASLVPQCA
MrgX1 PAM = positive allosteric modulators of MrgX1, primary screen, HEK293 cells, Fluo-4 calcium flux | Mas-related G-protein coupled receptor member X1 (Homo sapiens), Q96LB2 | FDSS; hits give high values | B-score at 10 µM | hit rate 0.63% among 310,000;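 active = plate-corrected calcium response at least 3 library SD above typical, normal starting fluorescence, not activating the receptor alone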;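 also: compound read alongside a low EC10 to EC30 dose of BAM8-22 agonist; peak minus trough fluorescence over baseline measured at the second addition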
MrgX1 ag = agonists of human MrgX1 receptor, primary screen, HEK293 cells, Fluo-4 calcium flux | Fluo-4 calcium fluorescence, agonist mode; hits give high values | B-score at 10 µM | AID 588627, 2011 | hit rate 0.44% among 310,000;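 active = calcium response B-score plate-corrected fluorescence ratio at least 3 library SD, with starting fluorescence B-score inside 5 SD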
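Assay system: stable human MrgX1 HEK293 cell line. Quantity: 15,000 cells per well. Schedule: cells plated overnight, dye loaded 0.5 h 37 °C, 0.5 h room temperature. Detection: Fluo-4 NW calcium-flux fluorescence, kinetic read. Read-out basis: peak-minus-minimum fluorescence over baseline, converted to B scores. Control set: positive and negative control wells on each plate.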
RGS4 block valid = enhanced carbachol calcium response, M3R/RGS4 cells, RGS4 inhibitor project, cell-based, validation screen, HEK293 M3R/RGS4, calcium flux | calcium response, % at 10 µM | carbachol calcium Fluo-4 fluorescence; carbachol added at its EC20; 0 = buffer wells, 100 = carbachol control | hit rate 65% among 1,700 | AID 492999, 2010 | shares compounds with RGS4 inh;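 active = duplicate-averaged calcium response above the buffer-only control mean plus 5 SD of those controls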;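 also: integrated fluorescence ratio F max minus min over baseline F0; higher response in RGS4-induced cells means RGS4 inhibition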
RGS4 uninduced = carbachol calcium response in non-induced M3R cells, confirmation, counter-screen for RGS4 inhibitor project, cell-based, HEK293 M3R. shares compounds with RGS4 inh. carbachol calcium Fluo-4; submaximal (EC20) carbachol stimulus; buffer wells 0%, carbachol control wells 100%. activity (percent), % at 10 µM. hit rate 20% among 1,900. AID 493000, 2010; call rule not given here;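 also: RGS4 induction absent so cells express M3R without RGS4; higher means more calcium signal and flags a non-specific hit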
M3R basal Ca ctr = second counter-screen for RGS4 inhibitors: non-induced cells without carbachol. shares compounds with RGS4 inh. HEK293 M3R/RGS4 non-induced, Fluo-4 calcium, no carbachol; normalised: buffer wells 0%, carbachol wells 100%. calcium response (agonist-mode artifact), % at 10 µM. hit rate 22% among 1,900. AID 493001;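 active = duplicate-averaged calcium rise in uninduced cells above buffer wells' mean plus 5 SD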
Active calls of the source: *; i = inactive; nt = no result shown. Rows were chosen to be rich in hits. Some 3.5% of all compounds tested hit in one or more screens of this group.

SMILES	MrgX1 antag	RGS4 act	RGS4 inh	MrgX1 PAM	MrgX1 ag	RGS4 block valid	RGS4 uninduced	M3R basal Ca ctr
Cc1noc(NS(=O)(=O)c2ccc(N/C=C\C(=O)c3cccs3)cc2)c1C	i	i	i	i	i	nt	nt	nt
Clc1ccc(Sc2cc(N3CCOCC3)nc(-c3ccccc3)n2)cc1	i	i	7.67*	i	i	14.5%*	i	i
CCN(CC)CCCNC(=O)c1cc2c(=O)n(CC)c3ccccc3c2s1	i	i	i	i	i	nt	nt	nt
C=CCNC(=O)NC(=O)COC(=O)c1nc2nccc(C)n2n1	i	i	4.68*	i	i	i	i	i
CC1(C)CC(=O)C(C(C2=C(O)CC(C)(C)CC2=O)c2ccco2)C(=O)C1 (stereo unspecified)	i	i	6.99*	i	i	21.5%*	i	i
Cc1ccc(NC(=O)CCN2CC(C)OC(C)C2)cc1C (stereo unspecified)	i	i	i	i	i	nt	nt	nt
CCN(C(=O)c1cc(S(=O)(=O)N2CCCCC2)c[nH]1)c1ccc(OC)cc1	i	i	i	i	i	nt	nt	nt
CNC(=O)c1[nH]cnc1C(=O)Nc1ccccn1	i	i	i	i	i	i	i	i
CCN(CC(=O)Nc1cc(Cl)ccc1C)c1ncnc2sc(C)c(C)c12	i	i	i	i	i	nt	nt	nt
CCOC(=O)c1c(-c2ccc(C)o2)csc1NC(=O)CSc1nnnn1-c1ccccc1	i	i	9.86*	i	i	i	i	i
CC(=O)/C(N=Nc1cccc(C(F)(F)F)c1)=C(\C)O	i	i	i	i	i	nt	nt	nt
CCC1(CC)Cc2ccccc2-c2nc(NCCCO)[nH]c(=O)c21	i	i	37.4*	i	i	71.0%*	53.0%*	7.5%*
COc1cccc(CCNC(=O)c2ccc(OC)c(OC3CCN(C(C)C)CC3)c2)c1	i	i	i	i	i	nt	nt	nt
COC(=S)Nc1cccc(C(F)(F)F)c1	i	i	i	i	i	nt	nt	nt
Cc1cc2ncn(S(=O)(=O)c3ccc(F)cc3)c2cc1C	i	i	i	i	i	nt	nt	nt
COc1ccc(/C=N/n2cc(-c3ccc(OC)cc3)nc2N)cc1	i	i	37.4*	i	i	24.0%*	i	i
CCOC(=O)CSC1=NC(=O)/C(=C/c2ccc(Br)cc2)S1	i	i	i	i	i	nt	36.5%*	i
O=C(CN1CCN(c2ccc(O)cc2)CC1)NC(c1ccccc1)c1ccccc1	i	i	12.9*	i	i	i	i	i
N#CCOc1coc(CN2CCN(c3ccccc3)CC2)cc1=O	i	i	i	i	i	nt	nt	nt
COc1ccc(C(=O)c2ccc(Cl)cc2)cc1	i	i	i	i	i	nt	nt	nt
COc1ccc(OC)c(S(=O)(=O)N2CCCC(C(=O)N3CCCCCC3)C2)c1 (stereo unspecified)	i	i	i	i	i	i	i	13.5%*
CC(C)CCNC(=O)C(CC(C)C)N(Cc1ccc2c(c1)OCO2)C(=O)c1snc(C(N)=O)c1N (stereo unspecified)	i	i	i	i	i	nt	nt	nt
COCCN(C(=O)COC(=O)CCCOc1ccc(OC)cc1)c1c(N)n(Cc2ccccc2)c(=O)[nH]c1=O	i	i	i	i	i	nt	nt	nt
Cc1cc(C)cc(N(C(=O)Cc2cccs2)C(C(=O)NC2CCCCC2)c2ccccn2)c1 (stereo unspecified)	i	i	i	i	i	nt	nt	nt
CSc1ncccc1C(=O)NCc1ccc(C)cc1	i	i	i	i	i	nt	nt	nt
SMILES	MrgX1 antag	RGS4 act	RGS4 inh	MrgX1 PAM	MrgX1 ag	RGS4 block valid	RGS4 uninduced	M3R basal Ca ctr
NC(=O)N/N=C/c1ccc(-n2nncc2-c2ccc(Cl)cc2)cc1	i	i	6.25*	i	i	20.0%*	41.0%*	i
Cc1noc(NS(=O)(=O)c2ccc(NC(=O)c3ccc(N4C(=O)c5ccccc5C4=O)cc3)cc2)c1C	i	i	i	i	i	nt	nt	nt
C=CCn1c(Cc2ccccc2)nc2c(cnn2-c2ccccc2)c1=O	i	i	i	i	i	nt	nt	nt
Cc1ccc(CCNC(=O)C23CN(Cc4ccccc4)CC2C(c2cccc([N+](=O)[O-])c2)=NO3)cc1 (stereo unspecified)	i	i	i	i	i	nt	nt	nt
CCOC(=O)C1=C(COC(=O)CCOc2ccc(C)cc2)NC(=O)NC1C (stereo unspecified)	i	i	i	i	i	nt	nt	nt
COc1ccc(OC)c(S(=O)(=O)N2CCC(C(=O)N3CCOCC3)CC2)c1	i	i	i	i	i	i	i	i
O=C1c2[nH]nc(-c3ccccc3O)c2C(c2ccc(F)cc2)N1Cc1ccco1 (stereo unspecified)	i	i	9.04*	i	i	19.5%*	i	i
O=C(Nc1nccs1)C1CC(=O)N(c2ccc(F)cc2)C1 (stereo unspecified)	i	i	i	i	i	nt	nt	nt
NS(=O)(=O)c1ccc(CNS(=O)(=O)c2cccc3nonc23)cc1	i	i	i	i	i	nt	nt	nt
CCOC(=O)N1CCN(C(=O)CSCC(=O)Nc2nc(-c3ccc(Cl)s3)cs2)CC1	i	i	i	i	i	i	i	i
Cc1ccc(NC(=O)CCNC(=O)Cn2cnc3ccccc3c2=O)cc1F	i	i	i	i	i	nt	nt	nt
NC(=O)Cn1nc([N+](=O)[O-])nc1Oc1ccccc1F	i	i	i	i	i	nt	nt	nt
O=C1NN(c2cccc(Br)c2)C(=O)/C1=C\c1ccccc1	i	i	18.3*	i	i	16.5%*	32.0%*	14.0%*
